Results reported in ChEMBL document CHEMBL3259762, “Synthesis of novel 1,2,3-triazole derivatives of isoniazid and their in vitro and in vivo antimycobacterial activity evaluation” (Eur J Med Chem, 2014).
≈ marks a conversion by molar mass, not a printed value. Calls of active or inactive are those of the source. The rule behind the calls is not given here.

What was measured:
[1] = system: Mycobacterium tuberculosis; experiment: Antimycobacterial activity against Mycobacterium tuberculosis H37Rv ATCC 27294 after 14 days by microscopy; assay type: functional; details: H37Rv ATCC 27294, 336 h
Summary of the method: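 2-fold serial dilutions of compounds (from DMSO stocks), 50 to 0.195 µM final, in 7H9 broth with 0.05% Tween 80, 0.2% glycerol and ADS. Inoculum is a culture grown to A600 0.2 and diluted 1:1000. Incubated at 37 C for 14 days. MIC99 (99% growth inhibition) read macroscopically with an inverted plate reader. Done in triplicate.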

THP-1 = experiment: Cytotoxicity against human THP1 cells; assay type: cell-based
[2] = system: Mycobacterium tuberculosis; experiment: Antimycobacterial activity against Mycobacterium tuberculosis H37Rv ATCC 27294 infected in Balb/c mouse assessed as reduction in bacterial load in spleen at 100 mg/kg, po qd administered five days in a week starting 2 weeks post challenge measured after 3 weeks relative to DMSO-treated control; assay type: functional
Summary of the method: (§1)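 Balb/c mice of either sex (25-30 g) infected by aerosol in an inhalation chamber, about 1000 bacilli/lung. Oral gavage once daily, 5 days/week, starting 2 weeks post-infection. DMSO and untreated groups as controls. N = 5/group, killed at 3, 6 and 10 weeks of therapy. Lung or spleen homogenates in saline plated in duplicate on 7H11 agar, 37 C for 3–4 weeks. Read-out is log10 CFU/organ.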

[3] = system: Mycobacterium tuberculosis; experiment: Antimycobacterial activity against Mycobacterium tuberculosis H37Rv ATCC 27294 infected in Balb/c mouse assessed as reduction in bacterial load in lung at 100 mg/kg, po qd administered five days in a week starting 2 weeks post challenge measured after 3 weeks relative to DMSO-treated control; assay type: functional; summary of the method: as §1
[4] = system: Mycobacterium tuberculosis; experiment: Antimycobacterial activity against Mycobacterium tuberculosis H37Rv ATCC 27294 infected in Balb/c mouse assessed as reduction in bacterial load in spleen at 100 mg/kg, po qd administered five days in a week starting 2 weeks post challenge measured after 6 weeks relative to DMSO-treated control; assay type: functional; summary of the method: as §1
[5] = system: Mycobacterium tuberculosis; experiment: Antimycobacterial activity against Mycobacterium tuberculosis H37Rv ATCC 27294 infected in Balb/c mouse assessed as reduction in bacterial load in lung at 100 mg/kg, po qd administered five days in a week starting 2 weeks post challenge measured after 10 weeks relative to DMSO-treated control; assay type: functional; summary of the method: as §1
[6] = system: Mycobacterium tuberculosis; experiment: Antimycobacterial activity against Mycobacterium tuberculosis H37Rv ATCC 27294 infected in Balb/c mouse assessed as reduction in bacterial load in lung at 100 mg/kg, po qd administered five days in a week starting 2 weeks post challenge measured after 6 weeks relative to DMSO-treated control; assay type: functional; summary of the method: as §1
[7] = system: Mycobacterium tuberculosis; experiment: Antimycobacterial activity against Mycobacterium tuberculosis H37Rv ATCC 27294 infected in Balb/c mouse assessed as reduction in bacterial load in lung at 100 mg/kg, po qd administered five days in a week starting 2 weeks post challenge measured after 10 weeks relative to untreated control; assay type: functional; summary of the method: as §1
[8] = system: Mycobacterium tuberculosis; experiment: Antimycobacterial activity against Mycobacterium tuberculosis H37Rv ATCC 27294 infected in Balb/c mouse assessed as reduction in bacterial load in spleen at 100 mg/kg, po qd administered five days in a week starting 2 weeks post challenge measured after 6 weeks relative to untreated control; assay type: functional; summary of the method: as §1
[9] = system: Mycobacterium tuberculosis; experiment: Antimycobacterial activity against Mycobacterium tuberculosis H37Rv ATCC 27294 infected in Balb/c mouse assessed as reduction in bacterial load in lung at 100 mg/kg, po qd administered five days in a week starting 2 weeks post challenge measured after 6 weeks relative to untreated control; assay type: functional; summary of the method: as §1
[10] = system: Mycobacterium tuberculosis; experiment: Antimycobacterial activity against Mycobacterium tuberculosis H37Rv ATCC 27294 infected in Balb/c mouse assessed as reduction in bacterial load in lung at 100 mg/kg, po qd administered five days in a week starting 2 weeks post challenge measured after 3 weeks relative to untreated control; assay type: functional; summary of the method: as §1
[11] = system: Mycobacterium tuberculosis; experiment: Antimycobacterial activity against Mycobacterium tuberculosis H37Rv ATCC 27294 infected in Balb/c mouse assessed as reduction in bacterial load in spleen at 100 mg/kg, po qd administered five days in a week starting 2 weeks post challenge measured after 3 weeks relative to untreated control; assay type: functional; summary of the method: as §1
[12] = system: Mycobacterium tuberculosis; experiment: Antimycobacterial activity against Mycobacterium tuberculosis H37Rv ATCC 27294 infected in Balb/c mouse assessed as reduction in bacterial load in spleen at 100 mg/kg, po qd administered five days in a week starting 2 weeks post challenge measured after 10 weeks relative to untreated control; assay type: functional; summary of the method: as §1
[13] = system: Mycobacterium tuberculosis; experiment: Antimycobacterial activity against Mycobacterium tuberculosis H37Rv ATCC 27294 infected in Balb/c mouse assessed as reduction in bacterial load in spleen at 25 mg/kg, po qd administered five days in a week starting 2 weeks post challenge measured after 10 weeks relative to untreated control; assay type: functional; summary of the method: as §1
[14] = system: Mycobacterium tuberculosis; experiment: Antimycobacterial activity against Mycobacterium tuberculosis H37Rv ATCC 27294 infected in Balb/c mouse assessed as reduction in bacterial load in spleen at 50 mg/kg, po qd administered five days in a week starting 2 weeks post challenge measured after 10 weeks relative to DMSO-treated control; assay type: functional; summary of the method: as §1
[15] = system: Mycobacterium tuberculosis; experiment: Antimycobacterial activity against Mycobacterium tuberculosis H37Rv ATCC 27294 infected in Balb/c mouse assessed as reduction in bacterial load in spleen at 100 mg/kg, po qd administered five days in a week starting 2 weeks post challenge measured after 10 weeks relative to DMSO-treated control; assay type: functional
[16] = system: Mycobacterium tuberculosis; experiment: Antimycobacterial activity against Mycobacterium tuberculosis H37Rv ATCC 27294 infected in Balb/c mouse assessed as reduction in bacterial load in spleen at 25 mg/kg, po qd administered five days in a week starting 2 weeks post challenge measured after 3 to 6 weeks relative to untreated control; assay type: functional, organism-based; design: dose 25 mg/kg; summary of the method: as §1
[17] = system: Mycobacterium tuberculosis; experiment: Ratio of isoniazid MIC99 to compound MIC99 for Mycobacterium tuberculosis H37Rv ATCC 27294 after 14 days by microscopy; assay type: functional
[18] = system: Mycobacterium tuberculosis; experiment: Antimycobacterial activity against Mycobacterium tuberculosis H37Rv ATCC 27294 infected in Balb/c mouse assessed as reduction in bacterial load in spleen at 50 mg/kg, po qd administered five days in a week starting 2 weeks post challenge measured after 6 weeks relative to DMSO-treated control; assay type: functional; summary of the method: as §1
[19] = system: Mycobacterium tuberculosis; experiment: Antimycobacterial activity against Mycobacterium tuberculosis H37Rv ATCC 27294 infected in Balb/c mouse assessed as reduction in bacterial load in lung at 50 mg/kg, po qd administered five days in a week starting 2 weeks post challenge measured after 3 to 10 weeks relative to untreated control; assay type: functional, organism-based; design: dose 50 mg/kg; summary of the method: as §1
[20] = system: Mycobacterium tuberculosis; experiment: Antimycobacterial activity against Mycobacterium tuberculosis H37Rv ATCC 27294 infected in Balb/c mouse assessed as reduction in bacterial load in spleen at 50 mg/kg, po qd administered five days in a week starting 2 weeks post challenge measured after 3 weeks relative to DMSO-treated control; assay type: functional; summary of the method: as §1
[21] = system: Mycobacterium tuberculosis; experiment: Antimycobacterial activity against Mycobacterium tuberculosis H37Rv ATCC 27294 infected in Balb/c mouse assessed as reduction in bacterial load in lung at 25 mg/kg, po qd administered five days in a week starting 2 weeks post challenge measured after 3 to 10 weeks relative to untreated control; assay type: functional, organism-based; design: dose 25 mg/kg; summary of the method: as §1

| SMILES | MIC99 [1] [µM] | Activity (THP-1) [µM] | also measured |
| --- | --- | --- | --- |
| O=C(N/N=C/c1ccc(OCCn2cc(-c3ccccc3)nn2)cc1)c1ccncc1 | 0.39 (≈ 0.161 µg/mL) | > 50 | – |
| Cc1ccc(OCc2cn(CCOc3ccc(/C=N/NC(=O)c4ccncc4)cc3)nn2)cc1 | 0.39 (≈ 0.178 µg/mL) | > 50 | – |
| O=C(N/N=C/c1ccc(OCCCn2cc(CO)nn2)cc1)c1ccncc1 | 0.78 (≈ 0.297 µg/mL) | > 50 | – |
| CO[C@H]1/C=C/O[C@@]2(C)Oc3c(C)c(O)c4c(O)c(c(/C=N/N5CCN(C)CC5)c(O)c4c3C2=O)NC(=O)/C(C)=C\C=C\[C@H](C)[C@H](O)[C@@H](C)[C@@H](O)[C@@H](C)[C@H](OC(C)=O)[C@@H]1C [RIFAMPIN] | – | – | log10cfu [2]: 1.76; log10cfu [3]: 1.93; log10cfu [4]: 3.31; log10cfu [5]: 6.14; log10cfu [6]: 2.8 |
| CCCc1cn(CCCOc2ccc(/C=N/NC(=O)c3ccncc3)cc2)nn1 | 0.78 (≈ 0.306 µg/mL) | > 50 | – |
| NNC(=O)c1ccncc1 [ISONIAZID] | 0.39 (≈ 0.0535 µg/mL) | – | log10cfu [7]: 3.38; log10cfu [8]: 3.68; log10cfu [9]: 2.59; log10cfu [10]: 1.22; log10cfu [11]: 2.66; log10cfu [12]: 4 |
| O=C(N/N=C/c1ccc(OCCn2cc(COc3ccccc3)nn2)cc1)c1ccncc1 | 0.39 (≈ 0.173 µg/mL) | > 50 | – |
| O=C(N/N=C/c1ccc(OCCCn2cc(C3(O)CCCCC3)nn2)cc1)c1ccncc1 | 0.78 (≈ 0.35 µg/mL) | > 50 | – |
| O=C(N/N=C/c1ccc(OCCn2cc(CO)nn2)cc1)c1ccncc1 | 0.78 (≈ 0.286 µg/mL) | > 50 | – |
| CCC(=O)OCc1cn(CCOc2ccc(/C=N/NC(=O)c3ccncc3)cc2)nn1 | 0.78 (≈ 0.33 µg/mL) | > 50 | – |
| CCCCCn1cc(COc2ccc(/C=N/NC(=O)c3ccncc3)cc2)nn1 | 0.39 (≈ 0.153 µg/mL) | > 50 | – |
| O=C(N/N=C/c1ccc(OCCn2cc(COc3ccc(Cl)cc3)nn2)cc1)c1ccncc1 | 0.195 (≈ 0.093 µg/mL) | > 50 | log10cfu [2]: 1.46; log10cfu [3]: 0.02; log10cfu [4]: 2.58; log10cfu [13]: 1.5; log10cfu [5]: 0.91; log10cfu [14]: 3.31; log10cfu [15]: 2.58; log10cfu [6]: 0.82; Activity [16]: inactive; Ratio [17]: 2; log10cfu [18]: 2.15; Activity [19]: inactive; log10cfu [20]: 1.08; Activity [21]: inactive |
| O=C(N/N=C/c1ccc(OCCn2cc(-c3ccccn3)nn2)cc1)c1ccncc1 | 0.39 (≈ 0.161 µg/mL) | > 50 | – |
| Cc1ccc(OCc2cn(CCCOc3ccc(/C=N/NC(=O)c4ccncc4)cc3)nn2)cc1 | 0.78 (≈ 0.367 µg/mL) | > 50 | – |
| CCC(=O)OCc1cn(CCCOc2ccc(/C=N/NC(=O)c3ccncc3)cc2)nn1 | 0.78 (≈ 0.34 µg/mL) | > 50 | – |
| CCCn1cc(COc2ccc(/C=N/NC(=O)c3ccncc3)cc2)nn1 | 0.78 (≈ 0.284 µg/mL) | > 50 | – |
| CCCCc1cn(CCOc2ccc(/C=N/NC(=O)c3ccncc3)cc2)nn1 | 0.78 (≈ 0.306 µg/mL) | > 50 | – |
| CC(C)n1cc(COc2ccc(/C=N/NC(=O)c3ccncc3)cc2)nn1 | 0.78 (≈ 0.284 µg/mL) | > 50 | – |
| O=C(N/N=C/c1ccc(OCCCn2cc(COc3ccc(Cl)cc3)nn2)cc1)c1ccncc1 | 0.78 (≈ 0.383 µg/mL) | > 50 | – |
| O=C(N/N=C/c1ccc(OCCn2cc(C3(O)CCCCC3)nn2)cc1)c1ccncc1 | 0.39 (≈ 0.169 µg/mL) | > 50 | – |
| CCCCc1cn(CCCOc2ccc(/C=N/NC(=O)c3ccncc3)cc2)nn1 | 0.39 (≈ 0.159 µg/mL) | > 50 | – |
| O=C(N/N=C/c1ccc(OCc2cn(Cc3ccccc3)nn2)cc1)c1ccncc1 | 0.78 (≈ 0.322 µg/mL) | > 50 | – |
| CCCCn1cc(COc2ccc(/C=N/NC(=O)c3ccncc3)cc2)nn1 | 0.39 (≈ 0.148 µg/mL) | > 50 | – |
| O=C(N/N=C/c1ccc(OCCCn2cc(COc3ccccc3)nn2)cc1)c1ccncc1 | 0.39 (≈ 0.178 µg/mL) | > 50 | – |
